Experimental findings from ChEMBL document CHEMBL1131312 (J Med Chem, 1998) are described below.

Values after ≈ are worked out from the molar mass of the structure shown. Active and inactive are the calls of the source.

A word on the EC50: it is the concentration giving half of the maximal effect. The low end stands for greater potency, the high end for weaker potency. In general, ED50 refers to the dose that gives a 50% effect, or the effect in half of the subjects. The IC50 is the concentration needed to halve the response being measured.

A short description of data set [1]: Water solubility of the compound. The format is ADME. The following applies: for solubility: water, read-out: S; for S: buffer.
Data set [2] concerns the target T1, DNA topoisomerase II (Homo sapiens, UniProt P11388+Q02880). Briefly: In vitro inhibitory activity against DNA topoisomerase II. It counts as protein assay, Drosophila melanogaster.
Data set [3] deals with Mus musculus. The data set is described as follows: percent T / C values ([…] / control) against P388 murine leukemia cells at 40 mg/kg dose. The format is functional. The gist of the method: (§1)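 CDF1 mice over 18 g implanted iv with 10^6 P388 leukemia cells on day 0 and randomized. Single ip dose on day 1, chosen from 2.5, 10, 40 or 160 mg/kg. Survival and clinical signs followed daily; weights taken days 1, 4 and 8. T/C% is median survival of treated over control × 100; 125-175% is the minimum activity level.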

The subject of data set [4] is Mus musculus. The data set is described as follows: compound was tested in vivo for inhibition of P388 murine leukemia cells after iv / ip administration. The format is functional. The gist of the method: as §1
Data set [5] in a line: in vitro inhibitory activity against tubulin polymerization. Also noted: species or system Ovis aries.
Data set [6] deals with L1210. Briefly: In vitro cytotoxic activity against murine L1210 leukemia cells. It counts as functional, cell-based, Mus musculus. The gist of the method:
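Murine L1210 leukemia cells grown in RPMI 1640 with 10% heat-inactivated horse serum at 37 °C, 5% CO2, used within 40 passages (doubling time 8-10 h). Exponentially growing cells (1.5 × 10^5/well) exposed to a concentration range for 48 h, then counted electronically.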

The target of data set [7] is T1, DNA topoisomerase II. The data set is described as follows: Concentration of compound at which inhibitory activity detected against DNA topoisomerase II. The format is protein assay, Drosophila melanogaster.
Data set [8] deals with Mus musculus. The data set is described as follows: compound was tested in vivo for inhibition of P388 murine leukemia cells after iv / ip administration at 40 mg/ kg; NA indicates inactive. It counts as functional, organism-based. Also noted: dose 40 mg/ kg. The gist of the method: (§2)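 P388 leukemia cells (10^6/mouse) implanted iv in CDF1 mice (>18 g) on day 0. After randomization, single ip dose on day 1 from the series 2.5, 10, 40, 160 mg/kg. Daily clinical checks and death recorded, weights on days 1, 4, 8. Activity scored as median survival treated/control ×100 (T/C, %), with 125–175% as minimum activity (NCI criteria).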

Data set [9] has as its system Mus musculus. The data set is described as follows: Compound was tested in vivo for inhibition of P388 murine leukemia cells after iv / ip administration at 40 mg/ kg; NA indicates inactive. It counts as functional, organism-based. Also noted: dose 40 mg/ kg. The gist of the method:
as §2

A short description of data set [10]: Water solubility of the compound; insoluble. It counts as ADME. Conditions: buffer.
Data set [11] has as its system Mus musculus. The data set is described as follows: percent T / C values ([…] / control) against P388 murine leukemia cells at 160 mg/kg dose. The format is functional. The gist of the method:
as §1

[12] abbreviates: Mus musculus, P388, read-out: ED50.

For the compound `COc1cc([C@@H]2c3cc4c(cc3C(OC3OC5COC(C)OC5C(O)C3N(C)C)C3COC(=O)[C@@H]32)OCO4)cc(OC)c1O` (stereo partly specified), the solubility in data set [1] worked out at 15 mg/mL (≈ 24.4 mM). In addition, in [2], the concentration for a half-maximal effect (EC50) was determined as 56 µM.

For `COc1cc([C@@H]2c3cc4c(cc3[C@@H](OC3CC(N(C)C)C5OC(C)OCC5O3)[C@H]3COC(=O)[C@H]23)OCO4)cc(OC)c1O` (stereo in doubt; 29), the T/C max in data set [3] (40 mg/kg) was 257%. The compound also registered a median effective dose (ED50) in data set [4] of 5 mg/kg. For the same compound, the IC50 in data set [5] is greater than 50 µM; in data set [6] (Mus musculus, L1210), 90 nM. Moreover, in [1], the solubility was 26 mg/mL (≈ 43.4 mM). In data set [7], this compound had an EC50 greater than 100 µM.

`COc1cc([C@@H]2c3cc4c(cc3[C@@H](O[C@@H]3CC(N)C5OC(C)OCC5O3)[C@H]3COC(=O)[C@H]23)OCO4)cc(OC)c1O` (stereo partly specified): the IC50 in data set [5] is greater than 50 µM; in [6] (Mus musculus, L1210), 1300 nM. Moreover, in data set [1], the solubility was found to be 10 mg/mL (≈ 17.5 mM). Besides, in data set [8], the ED50 entry was “inactive”. For the same compound, the EC50 in data set [7] was greater than 100 µM.

Take `COc1cc([C@@H]2c3cc4c(cc3[C@@H](OC3CC(N5CCOCC5)C5OC(C)OCC5O3)[C@H]3COC(=O)[C@H]23)OCO4)cc(OC)c1O` (stereo partly specified): the ED50 entry in data set [9] is “inactive”. In data set [6] (Mus musculus, L1210), the IC50 is greater than 1000 nM. Also, the S result in data set [10] was “Insoluble”. Further, the EC50 in [7] was greater than 1 µM.

In [3], `COc1cc([C@@H]2c3cc4c(cc3[C@@H](OC3CC(N)C5OC(C)OCC5O3)[C@H]3COC(=O)[C@H]23)OCO4)cc(OC)c1O` (stereo in doubt; 27) registered a T/C max of 193%. Also, the median effective dose (ED50) in [4] was found to be 1.7 mg/kg. The figures for the IC50 in data set [5] and in data set [6] (l1210) were greater than 50 µM and 70 nM, respectively. The S in data set [1] came out at 9 mg/mL. In data set [7], this compound yielded an EC50 greater than 100 µM.

In data set [3] (40 mg/kg), `COc1cc([C@@H]2c3cc4c(cc3[C@@H](OC3CC(N(C)C)C5OC(C)OCC5O3)[C@H]3COC(=O)[C@H]23)OCO4)cc(OC)c1O` (stereo in doubt; 28) came in with a T/C max of 243%. The compound also gave an ED50 in data set [4] of 1.7 mg/kg. For the same compound, the IC50 in [6] (l1210) was found to be 110 nM. The compound also came in with a S in [1] of 24 mg/mL. In [7], this compound gave an EC50 greater than 100 µM.

Turning to `COc1cc([C@@H]2c3cc4c(cc3[C@@H](O[C@@H]3O[C@@H]5CO[C@@H](C)O[C@H]5[C@H](O)[C@H]3O)[C@H]3COC(=O)[C@H]23)OCO4)cc(OC)c1O` [ETOPOSIDE], the ED50 in [4] (setting [12]) is 5 mg/kg. Inhibition in [6] (Mus musculus, L1210) was half-maximal at 200 nM (IC50). Further, the S in [1] turned out to be 0.01 mg/mL. Besides, the T/C max in [11] was determined as 242%.

As to `COc1cc([C@@H]2c3cc4c(cc3[C@@H](OC3CC(N)C(O)C(CN)O3)[C@H]3COC(=O)[C@H]23)OCO4)cc(OC)c1O` (stereo partly specified), the IC50 stood at 11 µM in [5] and 210 nM in [6] (Mus musculus, L1210). Also, the solubility in data set [1] came out at 42 mg/mL (≈ 77.1 mM). Further, the ED50 entry in data set [8] was “inactive”. In addition, the EC50 in data set [7] is greater than 100 µM.

For the compound `COc1cc([C@@H]2c3cc4c(cc3[C@@H](OC3CC(NCCN)C5OC(C)OCC5O3)[C@H]3COC(=O)[C@H]23)OCO4)cc(OC)c1O` (stereo partly specified), the IC50 in data set [5] is greater than 10 µM; in data set [6] (Mus musculus, L1210) it was 1700 nM. Further, the solubility in data set [1] is 40 mg/mL (≈ 65.1 mM). The ED50 entry in [8] was “inactive”. This compound also displayed an EC50 in data set [7] greater than 100 µM.

`COc1cc([C@@H]2c3cc4c(cc3CC3COC(=O)[C@@H]32)OCO4)cc(OC)c1O` (stereo partly specified) gave a 50% inhibitory concentration (IC50) in [5] of 13 µM.

As for `COc1cc([C@@H]2c3cc4c(cc3[C@@H](OC3CC(NCC#N)C5OC(C)OCC5O3)[C@H]3COC(=O)[C@H]23)OCO4)cc(OC)c1O` (stereo partly specified), the 50% effective dose (ED50) in [4] (setting [12]) was 20 mg/kg. For the same compound, the IC50 in [5] is greater than 100 µM; in data set [6] (Mus musculus, L1210), 2000 nM. For the same compound, the T/C max in data set [11] was found to be 186%. For the same compound, the S entry in data set [10] is recorded as “Insoluble”. In [7], this compound registered an EC50 greater than 1 µM.

The compound `COc1cc([C@@H]2c3cc4c(cc3[C@H](O)[C@H]3COC(=O)[C@H]23)OCO4)cc(OC)c1OC` [PODOFILOX] gave an IC50 in data set [5] of 3 µM.

As for `COc1cc([C@@H]2c3cc4c(cc3[C@@H](OC3CC(N)C(O)C(C)O3)[C@H]3COC(=O)[C@H]23)OCO4)cc(OC)c1O` (stereo partly specified), the IC50 was greater than 10 µM in data set [5] and 12000 nM in data set [6] (Mus musculus, L1210). Also, the solubility in data set [1] was 13 mg/mL (≈ 24.5 mM). In data set [8], the ED50 result is “inactive”. This compound also gave an EC50 in data set [7] of 5.6 µM.

`COc1cc([C@@H]2c3cc4c(cc3[C@@H](OC3CC(N)C5OC(C)OCC5O3)[C@H]3COC(=O)[C@H]23)OCO4)cc(OC)c1O` (stereo in doubt; 17) came in with an ED50 in [4] of 5 mg/kg. Besides, the IC50 in data set [5] was greater than 10 µM; in data set [6] (l1210) it was 230 nM. Besides, the solubility in [1] came out at 11 mg/mL (≈ 19.2 mM). Further, the T/C max in data set [11] was found to be 300%. The compound also came in with an EC50 in data set [7] greater than 100 µM.
